Assay outcomes deposited in PubChem BioAssay by several laboratories.
SR-BI HDL uptake: inhibitors of SR-BI mediated HDL lipid uptake, primary screen, ldlA[mSR-BI] cells, fluorescence, single point | ldlA[mSR-BI] CHO cells, DiI-HDL uptake fluorescence, 3 h | AID 488896, 2010 | 320,000 tested, 0.96% active | inhibition, % at 12.5 µM;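 active = mean replicate inhibition of at least 70% and a set share of replicates each scoring 70 or more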
Target sequence (Q61009 whole entry, looked up): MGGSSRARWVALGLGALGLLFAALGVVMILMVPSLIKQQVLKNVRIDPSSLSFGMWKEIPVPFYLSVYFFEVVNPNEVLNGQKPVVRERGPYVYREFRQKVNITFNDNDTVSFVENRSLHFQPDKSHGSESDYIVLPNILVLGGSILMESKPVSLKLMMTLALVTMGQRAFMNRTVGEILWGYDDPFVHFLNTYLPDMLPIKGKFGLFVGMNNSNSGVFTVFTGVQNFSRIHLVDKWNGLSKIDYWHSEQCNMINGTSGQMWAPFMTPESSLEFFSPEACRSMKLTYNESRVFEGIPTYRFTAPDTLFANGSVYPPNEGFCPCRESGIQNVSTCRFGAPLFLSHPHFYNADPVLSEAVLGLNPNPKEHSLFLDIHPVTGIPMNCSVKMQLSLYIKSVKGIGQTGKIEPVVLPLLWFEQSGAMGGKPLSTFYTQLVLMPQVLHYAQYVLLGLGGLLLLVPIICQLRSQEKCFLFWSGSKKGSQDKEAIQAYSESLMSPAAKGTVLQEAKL
Vif inh: HIV Vif self-association inhibitors, primary screen, imaging, HEK293T, single point; HEK293T cells, Vif self-association by quenched fluorescence, 24 h; inhibition, % at 7.49 µM; 340,000 tested, 0.35% active; in the data active = inhibition above about 50%, passing the limit was not always enough
PKA-R1A act: activators of PKA-R1A holoenzyme, primary screen, biochemical, fluorescence polarization, Cy5-IP20, bovine R1A, mouse PKAc; cAMP-dependent protein kinase type I-alpha regulatory subunit (Bos taurus) + …; PKA-R1A dissociation; scaled: DMSO 0%, 113 µM cGMP 100%; activation, % at 11.4 µM; 340,000 tested, 0.083% active;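 active = percent activation above the mean of all tested compounds plus 3 SD, cut at about 19% in these data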;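 note: higher means more PKAc released from R1A so a rise in polarization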
SR-BI uptake up: activators of SR-BI mediated DiI-HDL uptake, primary screen, ldlA[mSR-BI] CHO cells, DiI fluorescence. 3 h; 100 = double the neutral-control signal. 320,000 tested, 0.096% active. activation, % at 12.5 µM;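 active = mean replicate activation of at least 60% and every replicate at or above 60%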
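Material: SR-BI-overexpressing, LDLR-lacking CHO cells; schedule: compound exposure 3 h, 37 °C; reagent: DiI-labelled HDL at 10 µg/mL final; technique: bottom-read fluorescence, 550/595 nm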
PKA-R2B act: activators of PKA-R2B holoenzyme, primary screen, biochemical, fluorescence polarization, Cy5-IP20, human; cAMP-dependent protein kinase catalytic subunit beta (Homo sapiens) + cAMP-dependent …; PKA-R2B holoenzyme dissociation; R2B truncated from residue 108, S112A mutant; 0% DMSO only, 100% 113 µM cGMP; activation, % at 11.4 µM; 340,000 tested, 0.079% active; AID 504700, 2011;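 active = activation above a cutoff set at the mean over all compounds plus 3 SD, cut at about 18% in these data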;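 note: higher means more holoenzyme dissociation and a rise in polarization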
Each line names hits and unclear results; the compound was inactive in the other large screens. An excerpt weighted towards active compounds, which were near 1.4% of everything screened.

N=c1occ(C(=O)c2cc(F)ccc2O)cc1C(=O)NC1CCCCC1	none
CC(C)CN1C(=O)C(=O)N(CC(=O)c2ccc3c(c2)OCO3)C1=O	Vif inh 147
O=C(/C=C/c1ccc(S(=O)(=O)N2CCOCC2)cc1)N1CCCCC1	none
COc1ccc2c(C)nc(Nc3nc(-c4ccccc4)cc(=O)[nH]3)nc2c1	SR-BI HDL uptake 78
Cc1ccc(C(=O)Nc2ccc(Nc3ccccc3)cc2)cc1C	SR-BI HDL uptake 99
CC(C)n1cc(/C=C2\NC(=O)N(c3cccc(Cl)c3)C2=O)c2ccccc21	SR-BI HDL uptake 98
O=C(CCN1C(=O)/C(=C/C=C/c2ccccc2)SC1=S)Nc1ccccn1	none
Cc1cc(NC(=O)c2cccc(S(=O)(=O)N3CCCCCC3)c2)n(-c2ccccn2)n1	SR-BI HDL uptake 82
CCC(C)NS(=O)(=O)c1ccc(OC)c(Cl)c1Cl (centres undefined)	none
O=C(N/N=C/c1cc(Br)cc(Br)c1O)c1cccc(S(=O)(=O)N2CCOCC2)c1	Vif inh inconclusive (no result: SR-BI HDL uptake, SR-BI uptake up)
COc1ccc([N+](=O)[O-])cc1NC(=O)C(C)N1CCN(C(=O)c2ccco2)CC1 (centres undefined)	SR-BI HDL uptake 72
Cc1nn(CC(=O)Nc2cccc(S(N)(=O)=O)c2)c(C)c1[N+](=O)[O-]	none
COc1ccccc1C(=O)NC(CCSC)C(=O)NNC(=O)c1ccc(F)cc1 (centres undefined)	none
O=C(COC(=O)c1cc([N+](=O)[O-])ccc1N1CCOCC1)c1ccc(F)cc1	SR-BI HDL uptake 84
CCOC(=O)C1=C(c2ccccc2)NC(=S)NC1C (centres undefined)	SR-BI HDL uptake 72 (no result: Vif inh)
Cc1cc(C)cc(N(CCC#N)C(=O)CSc2n[nH]c(N)n2)c1	none
CCOC(=O)/C(=C\c1ccc(OC(F)F)cc1)C1=Nn2c(nnc2-c2ccc(Cl)cc2)SC1	SR-BI HDL uptake 89
CCOC(=O)c1c(NC(=O)C(=O)N/N=C/c2ccccc2O)sc2c1CCCCC2	SR-BI HDL uptake 127
COc1ccccc1C(=O)Nc1cc2ccccc2oc1=O	none
Cc1ccc(C(=O)Nc2cccnc2)cc1S(=O)(=O)N1CCOCC1	none
CCc1ccc(C(O)c2ncc(-c3cccc(F)c3)[nH]2)cc1 (centres undefined)	none (no result: SR-BI HDL uptake, PKA-R1A act, SR-BI uptake up, PKA-R2B act)
Oc1ccc(C[C@H]2CNC(=S)N2CC2CCCN2C[C@H](Cc2ccc(O)cc2)N2C[C@H](Cc3ccc(O)cc3)N(CC3CCCCC3)C2=S)cc1 (some centres undefined)	SR-BI uptake up 183 (no result: Vif inh)
COc1ccccc1NS(=O)(=O)c1ccc(N/N=C/c2c(C)nn(-c3ccccc3)c2N2CCCC2)c([N+](=O)[O-])c1	SR-BI HDL uptake 90 (no result: Vif inh)
COc1ccc(CCNC(=S)NC2CCN(Cc3ccccc3)CC2)cc1OC	none
CN(C)/C=C/C(=O)c1ccc2noc(-c3ccc(F)cc3)c2c1	SR-BI HDL uptake 87
Cc1noc(C)c1C(=O)Nc1nnc(CC(C)C)s1	none
NC(=O)c1ccc(-n2nc(C(F)(F)F)c3c2CCCC3)cc1	none
Cc1cc(NCCN2CCOCC2)n2nc(C)c(-c3ccccc3)c2n1	none
Cc1cc(C)n(Cc2ccc(C(=O)N/N=C/c3ccc(-c4ccc([N+](=O)[O-])cc4)o3)o2)n1	SR-BI HDL uptake 104
CCOC(=O)c1c(C)[nH]c(C(=O)COC(=O)c2ccc(F)c(S(=O)(=O)N3CCOCC3)c2)c1C	SR-BI HDL uptake 74
O=C(N/N=C/c1cc(Cl)ccc1O)c1ccccc1Br	SR-BI HDL uptake 78
CC1(Cc2cc(Cl)ccc2C(F)(F)F)C(=O)Nc2ccc(S(=O)(=O)NC3CCCCC3)cc21 (centres undefined)	Vif inh 70 (no result: SR-BI HDL uptake, PKA-R1A act, SR-BI uptake up, PKA-R2B act)
O=c1c2ccccc2nnn1-c1ccccc1	SR-BI uptake up 356
CCCCC(CC)C(=O)Nc1cc(=O)[nH]c2nc3ccccc3n12 (centres undefined)	SR-BI uptake up 410
O=C(CCN1C(=O)/C(=C\c2ccccc2)SC1=S)NNC(=O)c1ccccc1O	SR-BI HDL uptake 99
